# High-throughput results: PubChem, The Scripps Research Institute Molecular Screening Center
# PAFAH2 FP inh: PAFAH2 enzyme inhibitors, primary screen, biochemical, fluorescence polarization, human | Platelet-activating factor acetylhydrolase 2, cytoplasmic (Homo sapiens), Q99487 | recombinant PAFAH2, FP-rhodamine activity probe | inhibition, % at 3.39 µM | actives 0.99% (n = 340,000) | AID 492956, 2010;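 active = inhibition above the mean over all tested compounds plus 3 SD, cut at about 30% in these data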;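 also: inhibitors block probe labeling of enzyme so polarization drops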
# ASAP1 inh: inhibitors of human ASAP1 ArfGAP activity, primary screen, biochemical, fluorescence polarization; Arf-GAP with SH3 domain, ANK repeat and PH domain-containing protein 1 (Homo sapiens), …; ASAP1-stimulated ARF1 GTP hydrolysis, GDP FP detection; inhibition, % at 16.5 µM; actives 0.19% (n = 360,000); AID 624377, 2012; in the data active = inhibition above about 25%
# Target sequence (Q9ULH1 325-724 limits assumed): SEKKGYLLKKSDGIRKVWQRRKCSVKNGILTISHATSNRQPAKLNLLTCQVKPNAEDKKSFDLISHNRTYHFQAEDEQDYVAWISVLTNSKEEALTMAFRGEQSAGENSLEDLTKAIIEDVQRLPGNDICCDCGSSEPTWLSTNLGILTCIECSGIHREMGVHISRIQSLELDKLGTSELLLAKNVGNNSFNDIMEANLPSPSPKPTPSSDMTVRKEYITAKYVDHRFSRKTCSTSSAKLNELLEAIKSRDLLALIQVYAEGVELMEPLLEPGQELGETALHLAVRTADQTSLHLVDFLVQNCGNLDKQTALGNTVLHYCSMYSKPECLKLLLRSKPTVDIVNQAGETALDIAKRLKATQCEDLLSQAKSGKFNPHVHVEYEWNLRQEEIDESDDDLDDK
# PAFAH1B3 inh: PAFAH1B3 enzyme inhibitors, primary screen, biochemical, fluorescence polarization, human; inhibition, % at 3.39 µM; recombinant PAFAH1B3, FP-rhodamine probe; actives 0.28% (n = 340,000); Platelet-activating factor acetylhydrolase IB subunit alpha1 (Homo sapiens), Q15102;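 active = inhibition above the screen-wide average of all tested compounds plus 3 SD, cut at about 25% in these data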
# Target sequence (Q15102 whole entry, looked up): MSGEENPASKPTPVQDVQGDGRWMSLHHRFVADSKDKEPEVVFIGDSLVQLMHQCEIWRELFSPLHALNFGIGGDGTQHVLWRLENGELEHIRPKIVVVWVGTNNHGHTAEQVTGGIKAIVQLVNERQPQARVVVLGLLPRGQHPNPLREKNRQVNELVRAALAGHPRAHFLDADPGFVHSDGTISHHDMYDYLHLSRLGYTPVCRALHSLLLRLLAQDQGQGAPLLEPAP
# ARFGAP1 inhibitor: inhibitors of rat ARFGAP1 GAP activity, primary screen, biochemical, fluorescence polarization, GDP tracer. Arfgap1-stimulated ARF1 GTP hydrolysis, GDP FP detection. inhibition, % at 16.5 µM. actives 0.26% (n = 360,000). AID 651572, 2012;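 active = inhibition above a per-plate limit, mean inhibition of low control wells plus 3 SD, cut at about 25% in these data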
#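 system = rat Arfgap1 catalytic domain, aa 1-136 | technique = FP, GDP Alexa 633 tracer displaced from anti-GDP antibody, 620/688 nm | compound = one concentration, 16.5 µM, DMSO 1.26% | medium = HEPES-based buffer, pH 7.5 | timing = compound-enzyme preincubation 20 min, reaction 120 min, detection 60 min, 25 °C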
# pPAFAH inh: pPAFAH enzyme inhibitors, primary screen, biochemical, fluorescence polarization, human. Platelet-activating factor acetylhydrolase (Homo sapiens), Q13093. recombinant pPAFAH, FP-rhodamine probe fluorescence polarization. inhibition, % at 3.39 µM. actives 1.5% (n = 330,000);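 active = inhibition above the mean inhibition across the screen plus 3 SD, cut at about 25% in these data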;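 also: inhibitors block binding of the rhodamine activity-based probe so polarization drops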
# PAFAH1B2 inh: PAFAH1B2 enzyme inhibitors, primary screen, biochemical, fluorescence polarization, human. actives 1.2% (n = 340,000). Platelet-activating factor acetylhydrolase IB subunit alpha2 (Homo sapiens), P68402. recombinant PAFAH1B2, FP-rhodamine activity probe. inhibition, % at 3.39 µM;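 active = inhibition above the mean of all tested compounds plus 3 SD, cut at about 24% in these data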
# pPAFAH confirm: pPAFAH (PLA2G7) enzyme inhibitors, confirmation, biochemical, fluorescence polarization, human. shares compounds with pPAFAH inh. recombinant pPAFAH, FP-Rh probe fluorescence polarization. inhibition, % at 3.39 µM. actives 72% (n = 2,300);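 active = mean inhibition of the triplicate above the hit cutoff set for the earlier primary screen, cut at about 25% in these data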
# Hits are given with their value; – = inactive; · = no result shown. Only some compounds are listed: those with a hit (about 2.7% of all), similar ones and a draw of the others.
SMILES,PAFAH2 FP inh,ASAP1 inh,PAFAH1B3 inh,ARFGAP1 inhibitor,pPAFAH inh,PAFAH1B2 inh,pPAFAH confirm
Cc1cccc(NC(=O)c2nc[nH]c2C(=O)N(C)CCO)c1,·,–,·,–,·,·,·
O=C(c1ccc(S(=O)(=O)N2CCCC2)cc1)N1CCCCC1,–,–,–,–,–,–,·
COc1ccc2c(c1)c1c(n2C)[C@@H]2CC=C(CO)[C@@H](C1)N2C,–,–,–,–,–,–,·
C[C@@H]1CN([C@@H](C)CO)C(=O)c2cc(Br)cnc2O[C@H]1CN(C)C(=O)Cc1cccnc1,·,–,·,–,·,·,·
O=C1CCC(C(=O)OCc2nnc(-c3ccc(Cl)cc3)o2)=NN1,–,–,–,–,–,–,·
CCOc1ccc(S(=O)(=O)Nc2ccc(C(=O)NCC(c3ccc(OC)cc3)N3CCOCC3)cc2)cc1 (stereo not drawn),–,–,–,–,–,–,·
Cc1ccc(NS(=O)(=O)c2ccc(-c3ccc(=O)[nH]n3)o2)cc1,–,–,–,–,36,–,–
CCOC(=O)CNC(=O)C12CC3CC(C1)CC(c1ccc(C)cc1)(C3)C2,–,–,–,–,–,–,·
CC(=O)OCCCNc1cc(SCc2ccco2)c2nonc2c1[N+](=O)[O-],–,–,–,–,39,–,–
CCCC(=O)OCCNc1cc(SCc2ccco2)c2nonc2c1[N+](=O)[O-],–,–,–,–,78,–,–
N#C/C(=C(/O)c1ccc2c(c1)OCO2)c1nc2cc(C(F)(F)F)ccc2s1,–,–,–,–,38,89,60
O=c1nc(/C=C/c2cccn2-c2ccc([N+](=O)[O-])cc2)cc(C(F)(F)F)[nH]1,–,–,–,–,36,–,–
COc1cc(C(=O)OCC2CC(c3ccccc3)=NO2)cc(OC)c1OC (stereo not drawn),–,–,–,–,–,–,·
CCOC(=O)c1sc(N/N=C/c2cc(Br)c(O)c(OC)c2)nc1C,–,–,–,–,35,–,26
Cc1cc(C)nc(Nc2nc3ccccc3s2)n1,–,–,–,–,–,–,·
CC1(C(=O)NS(=O)(=O)c2ccccc2)CCN1C(=O)CCc1ccccc1 (stereo not drawn),·,–,·,–,·,·,·
Cc1[nH]c2ccccc2c1N=Nc1ccccc1C(=O)O,–,–,–,–,47,–,31
COC(=O)Cc1nnn2c1[C@H](C)[C@H](c1ccccc1Br)OC[C@H](C)C2,·,–,·,–,·,·,·
CCOP(=O)(OCC)c1nc(-c2cccc3ccccc23)oc1NCCc1ccc(OC)cc1,–,–,–,–,38,–,44
CC(C)(C)c1ccc(NC(=O)COC(=O)C2(C)CC2(Cl)Cl)cc1 (stereo not drawn),–,–,–,–,–,–,·
N/C(=N\OC(=O)c1ccccc1)c1ccncc1,–,–,–,–,–,–,·
CC(Oc1ccccc1F)C(=O)NNC(=O)CCNC(=O)c1ccccc1Cl (stereo not drawn),–,–,–,–,54,–,–
Cc1ccc(S(=O)(=O)N2C[C@H]3C(=O)C[C@@H](c4ccccc4)N(S(C)(=O)=O)[C@H]3C[C@H]2c2ccccc2)cc1,·,–,·,–,·,·,·
C=CCn1c(N/N=C/c2ccc(O)cc2)nc2ccccc2c1=O,–,–,–,–,35,–,–
CC(C)(C)c1ccc(S(=O)(=O)NCC2CCN(C(=O)C(=O)c3cccs3)CC2)cc1,·,–,·,–,·,·,·
SMILES,PAFAH2 FP inh,ASAP1 inh,PAFAH1B3 inh,ARFGAP1 inhibitor,pPAFAH inh,PAFAH1B2 inh,pPAFAH confirm
COc1ccccc1N=Nc1ccc(O)c2ncccc12,–,–,–,–,44,–,25
Cc1nn(-c2cccc(C(F)(F)F)c2)c(Cl)c1/C=N/Nc1cccc(C(=O)O)c1,–,–,–,–,35,–,35
OC(c1ccccc1)(c1ccccc1)C1CCN(CCCOc2cccc(C(F)(F)F)c2)CC1,·,–,·,–,·,·,·
COc1ccc2noc3c2c1C(=O)c1ccccc1-3,38,–,–,–,38,–,25
C/C(=N\NC(=O)c1ccc(-c2ccccc2)cc1)C1C(=O)c2ccccc2C1=O,–,–,–,–,53,29,67
N#C/C(=C\c1cc(O)c(O)c(O)c1)C(N)=O,–,–,–,–,42,–,–
CCOc1ccc(NS(=O)(=O)c2ccc(C(=O)NCC3(N(C)C)CCCCC3)cc2)cc1,–,–,–,–,52,–,45
O=c1cc(-c2ccccc2Cl)oc2c(NS(=O)(=O)c3cc(Cl)cc(Cl)c3O)ccc(O)c12,–,·,–,·,41,–,78
C[C@H]1CN([C@@H](C)CO)C(=O)Cc2cc(NS(=O)(=O)c3ccc(Cl)cc3)ccc2O[C@@H]1CN(C)C(=O)Nc1cccc2ccccc12,–,–,–,–,49,–,54
CC1=N/C(=C\c2ccc([N+](=O)[O-])cc2)C(=O)N1c1ccc(C)c(Cl)c1,·,–,·,–,·,·,·
CCCOC(=O)c1cc(-c2ccc(/C=C3/C(=O)N(C)C(=O)C(C#N)=C3C)o2)ccc1Cl,–,·,–,·,58,–,26
O=C(/C=C/c1ccc(O)c(O)c1)c1ccc(S(=O)(=O)N2CCCCCC2)cc1,–,–,–,–,50,–,89
COc1ccc(OC)c(NC(=O)COC(=O)c2ccc(OC)c(S(=O)(=O)N3CCOCC3)c2)c1,–,–,–,–,–,–,·
CC(Cc1ccc(O)c(O)c1)C(C)Cc1ccc(O)c(O)c1 (stereo not drawn),·,·,·,·,70,·,79
COc1ccccc1NC(=O)c1cc2cc(Br)ccc2cc1O,–,–,29,–,42,–,45
Cc1ccc(/C=N/n2c(-c3ccccc3)n[nH]c2=S)cc1,–,–,–,–,–,–,·
O=c1cc(-c2ccc(C3CCCCC3)cc2)[nH][nH]1,–,–,–,–,35,–,–
Cc1cc(C)cc(C(=O)OCC(=O)NCc2cccs2)c1,–,–,–,–,–,–,·
CCCCN(C(=O)CSc1cc(C)c2ccccc2n1)c1c(N)n(Cc2ccccc2)c(=O)[nH]c1=O,–,–,–,–,–,–,·
CS(=O)(=O)Nc1ccc(-c2cnc3cccnn23)cc1,·,–,·,–,·,·,·
CCOC(=O)Cc1csc(SCC(=O)Nc2sc3c(c2C(N)=O)CCC3)n1,–,–,–,–,37,–,–
